Compound activity: PubChem, several laboratories
This is a sample that favours compounds with a hit; in the whole collection about 2.5% have one here.
NTR1 agonist: agonists of human NTR1, primary screen, imaging, U2OS cells, beta-arrestin-GFP, high content; Neurotensin receptor type 1 (Homo sapiens), P30989; 330,000 tested, 0.17% active; NTR1-U2OS beta-arrestin-GFP spot imaging, agonist mode; activation, % at 20 µM;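 active means activation at or above 40% of the spot to cytoplasm intensity ratio, with at least 20 cells analyzed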
Target sequence (P30989 whole entry, looked up): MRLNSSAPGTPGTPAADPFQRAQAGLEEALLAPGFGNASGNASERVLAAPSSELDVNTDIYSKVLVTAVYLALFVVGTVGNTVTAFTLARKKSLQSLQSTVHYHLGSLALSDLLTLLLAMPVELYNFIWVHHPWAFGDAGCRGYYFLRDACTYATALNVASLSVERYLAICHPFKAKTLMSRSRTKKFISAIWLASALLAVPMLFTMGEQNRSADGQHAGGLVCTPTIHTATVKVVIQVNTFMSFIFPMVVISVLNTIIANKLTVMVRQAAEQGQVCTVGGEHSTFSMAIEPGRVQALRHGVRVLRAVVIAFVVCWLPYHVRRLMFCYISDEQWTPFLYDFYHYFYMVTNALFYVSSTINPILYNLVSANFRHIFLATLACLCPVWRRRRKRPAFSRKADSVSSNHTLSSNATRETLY
MC4R antag cAMP: MC4R antagonists of cAMP signaling, primary screen, cell-based, TR-FRET, antagonist arm of biased-ligand search; Melanocortin receptor 4 (Homo sapiens), P32245; MC4R-expressing cells, MTII-stimulated cAMP, LANCE TR-FRET; inhibition, % at 6.5 µM; 360,000 tested, 0.48% active; AID 540295, 2011;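 active means inhibition above its plate's cutoff, the mean of tested wells on that plate plus 3 SD, cut at about 29% in these data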
Target sequence (P32245 whole entry, looked up): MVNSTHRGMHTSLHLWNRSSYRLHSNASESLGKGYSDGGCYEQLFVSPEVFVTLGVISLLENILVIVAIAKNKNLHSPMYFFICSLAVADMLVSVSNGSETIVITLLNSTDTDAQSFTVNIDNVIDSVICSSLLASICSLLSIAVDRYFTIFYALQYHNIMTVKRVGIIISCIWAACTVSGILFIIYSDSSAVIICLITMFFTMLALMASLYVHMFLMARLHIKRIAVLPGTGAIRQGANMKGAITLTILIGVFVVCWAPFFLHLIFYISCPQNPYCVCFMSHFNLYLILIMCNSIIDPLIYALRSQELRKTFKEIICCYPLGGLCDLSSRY
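Material: U2OS-MC4R stable cell line | Reagent: Melanotan II challenge after compound preincubation | Doses: One concentration, 6.5 µM nominal | Incubation: 30-min compound preincubation, 1-h Melanotan II challenge, 1-h detection, room temperature | Signal: TR-FRET cAMP assay | Replicates: One well per compound, no replicates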
MC4R ag barr: MC4R agonists recruiting beta-arrestin, primary screen, cell-based, luminescence, agonist arm of biased-ligand search; Melanocortin receptor 4 (Homo sapiens), P32245; activation, % at 8.9 µM; U2OS MC4R beta-arrestin complementation; percent of melanotan II response, DMSO zero; 360,000 tested, 0.98% active;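 active means activation above a per-plate cutoff, the mean activation of sample wells on that plate plus 3 SD, cut at about 8% in these data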
Rev-erbA mod: modulators of Rev-erb alpha DNA binding, primary screen, biochemical, FITC-DNA, fluorescence polarization, uHTS; activity, % at 10 µM; 370,000 tested, 0.79% active; Nuclear receptor subfamily 1 group D member 1 (Homo sapiens), P20393; Rev-erbα–FITC-DNA binding, 90 min;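 active means activity above about 14%, limit read from the data; passing the limit was not always enough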
PG9 binder: binders of HIV-1 gp120 antibody PG9, primary screen, biochemical, TR-FRET; HIV-1 gp120 / PG9 antibody interaction; TR-FRET gp120-PG9 antibody binding; inhibition, % at 6.7 µM; 360,000 tested, 0.43% active; AID 624416, 2012; in the data active means inhibition above about 8.5%
NTR1 ag conf: NTR1 agonists, single-dose retest, confirmation, imaging, U2OS cells, beta-arrestin-GFP, single concentration | activation, % at 20 µM | shares compounds with NTR1 agonist | 480 tested, 38% active | AID 504550, 2011 | NTR1-U2OS beta-arrestin-GFP translocation imaging;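 active means mean activation at 20 µM of at least 40%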
U2OS cAMP counter: nonselective cAMP signaling inhibitors, parental cells, counter-screen for MC4R biased antagonist project, cell-based, TR-FRET, U2OS, forskolin, triplicate | shares compounds with MC4R antag cAMP | LANCE TR-FRET | inhibition, % at 6.5 µM | 1,600 tested, 26% active | AID 602193, 2012;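 active means mean inhibition over triplicates above the low-control well mean plus 3 SD, set per campaign, cut at about 13% in these data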;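 further: signal is single emission at 671 nm which falls as cellular cAMP rises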
MC4R cAMP antag: MC4R cAMP antagonists, retest, confirmation, cell-based, TR-FRET | shares compounds with MC4R antag cAMP | MC4R-expressing cells, MTII-stimulated cAMP | inhibition, % at 6.5 µM | 1,600 tested, 27% active | AID 602195, 2012; in the data active means inhibition above about 29%
MC4R barr ag: MC4R beta-arrestin agonists, retest, confirmation, cell-based, luminescence, U2OS. shares compounds with MC4R ag barr. activation, % at 8.9 µM. U2OS MC4R beta-arrestin recruitment; scaled DMSO 0%, Melanotan II 100%. 2,400 tested, 31% active;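 active means mean activation across replicates above the hit cutoff set in the earlier primary screen, cut at about 8% in these data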
MOR DOR agonist: agonists of MOR-DOR heterodimerization, counter-screen for MC4R biased agonist project, cell-based, luminescence. shares compounds with MC4R ag barr. U2OS PathHunter beta-arrestin, beta-gal luminescence; percent of deltorphin B response, DMSO zero. 2,400 tested, 5.8% active. AID 602194, 2012. activation, % at 9.2 µM;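 active means mean activation across replicates exceeds the hit threshold derived in the earlier primary screen, cut at about 18% in these data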
PG9 binder conf: binders of anti-gp120 antibody PG9, confirmation, biochemical, TR-FRET | shares compounds with PG9 binder | TR-FRET PG9 antibody binding | inhibition, % at 6.7 µM | 1,500 tested, 90% active | AID 651571, 2012; in the data active means inhibition above about 9%
PGV04 counter: binders of control antibody PGV04, counter-screen for PG9 antibody binder project, biochemical, TR-FRET, distinct HIV envelope site; shares compounds with PG9 binder; TR-FRET PGV04 antibody-gp120 binding; inhibition, % at 6.7 µM; 1,500 tested, 95% active; AID 651604, 2012; in the data active means inhibition above about 9.5%
Rev-erbA confirm: modulators of Rev-erb alpha DNA binding, confirmation, biochemical, FITC-DNA, fluorescence polarization, single point. shares compounds with Rev-erbA mod. 90 min. activation, % at 25 µM. 3,000 tested, 61% active. AID 1259319, 2017;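 active means activation at or above a set limit, or at least 3 SD above the negative control mean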
RORg counter: modulation of RORgamma DNA binding, dose response, counter-screen for Rev-erb alpha modulator project, biochemical, fluorescence polarization, FITC-DNA. 910 tested, 8% active. IC50, µM. shares compounds with Rev-erbA mod. purified RORgamma protein-FITC-DNA binding;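 active means Compounds whose fitted half-maximal concentration for disrupting protein-DNA binding is below 10 micromolar; the record names Rev-erb in its text, so the target is in doubt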
Each line names hits and unclear results; the compound was inactive in the other large screens (follow-up assays come after a bar, where shown).

COC(=O)C[C@@H]1CC[C@@H]2[C@@H](COc3ccc(NS(=O)(=O)c4ccc(F)cc4)cc3C(=O)N2C)O1	none (no result: NTR1 agonist, MC4R antag cAMP, MC4R ag barr, PG9 binder)
S=c1[nH]nc(-c2ccccn2)n1/N=C/c1ccc(-c2ccccc2Br)o1	MC4R antag cAMP 94, PG9 binder 15 (no result: NTR1 agonist) | U2OS cAMP counter 58 | MC4R cAMP antag 126 | PG9 binder conf inactive | PGV04 counter 25
COc1ccccc1NC(=O)Cn1c(C)nc2c(sc(=S)n2Cc2ccco2)c1=O	none
COc1ccccc1CCn1cnc(-c2cccc(Br)c2)c1CC(C)C	none (no result: NTR1 agonist, MC4R antag cAMP, MC4R ag barr)
Cc1onc(-c2c(F)cccc2Cl)c1C(=O)Nc1nnc(C(F)(F)F)s1	MC4R antag cAMP 48, PG9 binder 24 | U2OS cAMP counter 36 | MC4R cAMP antag 74 | PG9 binder conf 30 | PGV04 counter 42
Cc1[nH]c2ccccc2c1CC(=O)Nc1ccc(Nc2cccnc2)c(-c2ccc(C(C)(C)C)cc2)c1	none (no result: NTR1 agonist, MC4R antag cAMP, MC4R ag barr)
COc1cc2c3nnc(-c4ccc(F)cc4)c-3cn(Cc3ccccc3)c2cc1OC	NTR1 agonist 49.0, Rev-erbA mod 43.1 | NTR1 ag conf 83.7 | Rev-erbA confirm 44.7 | RORg counter inactive
COc1cc(CNCCc2ccccc2)cc(Cl)c1OCc1ccccc1	NTR1 agonist 61.2, MC4R ag barr 13.5 | NTR1 ag conf inactive | MC4R barr ag 10.4 | MOR DOR agonist inactive
CCOC(=O)C1Nc2ccc(C(F)(F)F)cc2C2c3ccccc3CC12 (stereo unspecified)	NTR1 agonist 56.3, Rev-erbA mod 36.4 | NTR1 ag conf inactive | Rev-erbA confirm inactive
CC(C)(C)CCN1CCC[C@H](NC(=O)COc2ccc(F)c(Cl)c2)C1	none (no result: NTR1 agonist, MC4R antag cAMP, MC4R ag barr, PG9 binder)
C[C@@H]1COc2cc(NCCCN3CCOCC3)ccc2S(=O)(=O)N1	none (no result: NTR1 agonist, MC4R antag cAMP, MC4R ag barr)
Fc1ccc(-n2nnnc2-c2cnc(-c3cccs3)nc2C(F)(F)F)cc1	NTR1 agonist 48.7, MC4R ag barr 11.3 | NTR1 ag conf 66.8 | MC4R barr ag inactive | MOR DOR agonist inactive
COC(=O)c1c(NC(=O)c2ccco2)sc(C)c1C	none
C=CCN1[C@H](C#N)[C@@H](c2ccc(C#Cc3cccc(OC)c3)cc2)[C@H]1CO	none (no result: NTR1 agonist, MC4R antag cAMP, MC4R ag barr, PG9 binder)
Cc1ccc(OCCNC(=O)[C@@H](Cc2ccccc2)NC(=O)[C@H]2O[C@@H](n3ccc(=O)[nH]c3=O)[C@H](O)[C@@H]2O)cc1C	none (no result: NTR1 agonist, MC4R antag cAMP, MC4R ag barr)
Nc1[nH]c(C(=O)c2ccccc2)c(-c2ccc3ccccc3c2)c1C(=O)NCc1ccc(F)cc1	none (no result: NTR1 agonist, MC4R antag cAMP, MC4R ag barr)
COc1ccc(-c2sc3cc(OC)c(OC)cc3c2-c2ccc(O)cc2)cc1	NTR1 agonist 51 | NTR1 ag conf inactive
FC(F)Sc1ccc(NC(=S)NC(c2ccccc2)c2ccccc2)cc1	NTR1 agonist 40.8, MC4R ag barr 9.6 | NTR1 ag conf inactive | MC4R barr ag inactive | MOR DOR agonist inactive
O=C(NCc1ccccc1)[C@@H]1CCCN1C(=O)[C@H]1CCCN1C(=O)c1ccc(F)cc1F	none (no result: NTR1 agonist, MC4R antag cAMP, MC4R ag barr)
Cc1cc2oc3ccc(NCCCN4CCOCC4)cc3c(=O)c2cc1C	none
CC1CCCC(NCC(O)COC(c2ccc(F)cc2)c2ccc(F)cc2)C1C (stereo unspecified)	NTR1 agonist 52.5, MC4R ag barr 18.0 | NTR1 ag conf inactive | MC4R barr ag 16.2 | MOR DOR agonist 23.8
O=[N+]([O-])c1ccc(-c2nc(Nc3cccc(O)c3)c3ccccc3n2)cc1	NTR1 agonist 55.7, Rev-erbA mod 28.0 | NTR1 ag conf 48.5 | Rev-erbA confirm inactive
CC(C)c1nnc(NC(=O)c2ccc3ccccc3c2)s1	NTR1 agonist 44.6, PG9 binder 11.2 | NTR1 ag conf inactive | PG9 binder conf 18.3 | PGV04 counter 32.2
CCC(C)NC(=O)c1c(N)n(/N=C/c2cccnc2)c2nc3ccccc3nc12 (stereo unspecified)	NTR1 agonist 41.4, MC4R ag barr 13.4 | NTR1 ag conf 46.2 | MC4R barr ag 27.8 | MOR DOR agonist inactive
OCCNc1nc(Nc2ccccc2Oc2ccccc2)nc(N2CCCC2)n1	NTR1 agonist 46 | NTR1 ag conf inactive
O=C(Nc1ccc2c(c1)OCO2)NC1CCN(S(=O)(=O)c2ccc(F)cc2)CC1	none (no result: NTR1 agonist, MC4R antag cAMP, MC4R ag barr, PG9 binder)
COC(=O)[C@]12C[C@H](CC(=O)N3CCN(C(=O)C4CC4)CC3)C(=O)N(Cc3ccc(Cl)cc3Cl)C1=C[C@H](C(C)C)O[C@@H]2C1CC1	none (no result: NTR1 agonist, MC4R antag cAMP, MC4R ag barr, PG9 binder)
c1ccc(N(c2ccccc2)c2nc(N3CCCC3)nc(-n3ccnc3)n2)cc1	NTR1 agonist 47.6, Rev-erbA mod 37.4 | NTR1 ag conf inactive | Rev-erbA confirm 57.5 | RORg counter 8.46
